Measured values: ChEMBL document CHEMBL3769320, “Cell Penetrant Inhibitors of the KDM4 and KDM5 Families of Histone Lysine Demethylases. 2. Pyrido[3,4-d]pyrimidin-4(3H)-one Derivatives” (J Med Chem, 2016)

How the values were obtained:
[1] = biological target: T1, Lysine-specific demethylase 4C (Homo sapiens, UniProt Q9H3R0); experiment: Inhibition of N-terminal his-tagged human KDM4C expressed in Escherichia coli BL21(DE3) using trimethylated peptide substrate by RFMS assay
T1 sequence (Q9H3R0 whole entry): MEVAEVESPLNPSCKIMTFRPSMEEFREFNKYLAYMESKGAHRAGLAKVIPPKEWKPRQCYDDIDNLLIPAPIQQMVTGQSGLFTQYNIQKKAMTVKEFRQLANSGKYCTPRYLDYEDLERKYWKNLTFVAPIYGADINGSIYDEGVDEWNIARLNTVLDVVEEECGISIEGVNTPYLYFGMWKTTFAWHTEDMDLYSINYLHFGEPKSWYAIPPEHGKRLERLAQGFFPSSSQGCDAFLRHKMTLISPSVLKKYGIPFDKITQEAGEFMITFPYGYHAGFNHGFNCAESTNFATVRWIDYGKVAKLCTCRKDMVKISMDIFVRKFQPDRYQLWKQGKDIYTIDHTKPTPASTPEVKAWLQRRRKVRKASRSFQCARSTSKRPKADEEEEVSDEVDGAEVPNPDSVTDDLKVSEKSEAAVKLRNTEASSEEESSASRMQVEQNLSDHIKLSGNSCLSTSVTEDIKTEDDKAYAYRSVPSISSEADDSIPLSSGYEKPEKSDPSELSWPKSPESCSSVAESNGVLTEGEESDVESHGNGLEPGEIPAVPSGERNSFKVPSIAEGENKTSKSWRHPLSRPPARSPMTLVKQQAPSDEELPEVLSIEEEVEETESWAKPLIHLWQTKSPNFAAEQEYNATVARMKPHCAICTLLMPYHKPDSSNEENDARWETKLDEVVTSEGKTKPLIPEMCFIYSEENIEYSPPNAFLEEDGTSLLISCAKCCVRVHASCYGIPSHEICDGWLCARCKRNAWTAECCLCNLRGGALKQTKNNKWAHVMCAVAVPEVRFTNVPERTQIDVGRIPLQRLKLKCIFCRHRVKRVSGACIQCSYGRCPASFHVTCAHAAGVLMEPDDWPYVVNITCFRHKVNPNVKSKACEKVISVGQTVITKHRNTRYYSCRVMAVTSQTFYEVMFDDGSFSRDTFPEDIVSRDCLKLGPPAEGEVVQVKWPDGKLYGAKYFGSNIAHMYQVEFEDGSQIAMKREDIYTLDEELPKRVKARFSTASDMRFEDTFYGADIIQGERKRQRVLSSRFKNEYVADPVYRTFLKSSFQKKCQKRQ

[2] = Dissociation constant, pKa of the compound; type: physicochemical
[3] = biological target: T1, Lysine-specific demethylase 4C; experiment: Inhibition of N-terminal his-tagged full-length human KDM4C transfected in U2OS cells assessed as inhibition of H3K9Me3 demethylation for 24 hrs; type: cell-based
[4] = biological target: T2, Lysine-specific demethylase 4A (Homo sapiens, UniProt O75164); experiment: Inhibition of KDM4A (unknown origin) by RFMS assay
T2 sequence (O75164 whole entry): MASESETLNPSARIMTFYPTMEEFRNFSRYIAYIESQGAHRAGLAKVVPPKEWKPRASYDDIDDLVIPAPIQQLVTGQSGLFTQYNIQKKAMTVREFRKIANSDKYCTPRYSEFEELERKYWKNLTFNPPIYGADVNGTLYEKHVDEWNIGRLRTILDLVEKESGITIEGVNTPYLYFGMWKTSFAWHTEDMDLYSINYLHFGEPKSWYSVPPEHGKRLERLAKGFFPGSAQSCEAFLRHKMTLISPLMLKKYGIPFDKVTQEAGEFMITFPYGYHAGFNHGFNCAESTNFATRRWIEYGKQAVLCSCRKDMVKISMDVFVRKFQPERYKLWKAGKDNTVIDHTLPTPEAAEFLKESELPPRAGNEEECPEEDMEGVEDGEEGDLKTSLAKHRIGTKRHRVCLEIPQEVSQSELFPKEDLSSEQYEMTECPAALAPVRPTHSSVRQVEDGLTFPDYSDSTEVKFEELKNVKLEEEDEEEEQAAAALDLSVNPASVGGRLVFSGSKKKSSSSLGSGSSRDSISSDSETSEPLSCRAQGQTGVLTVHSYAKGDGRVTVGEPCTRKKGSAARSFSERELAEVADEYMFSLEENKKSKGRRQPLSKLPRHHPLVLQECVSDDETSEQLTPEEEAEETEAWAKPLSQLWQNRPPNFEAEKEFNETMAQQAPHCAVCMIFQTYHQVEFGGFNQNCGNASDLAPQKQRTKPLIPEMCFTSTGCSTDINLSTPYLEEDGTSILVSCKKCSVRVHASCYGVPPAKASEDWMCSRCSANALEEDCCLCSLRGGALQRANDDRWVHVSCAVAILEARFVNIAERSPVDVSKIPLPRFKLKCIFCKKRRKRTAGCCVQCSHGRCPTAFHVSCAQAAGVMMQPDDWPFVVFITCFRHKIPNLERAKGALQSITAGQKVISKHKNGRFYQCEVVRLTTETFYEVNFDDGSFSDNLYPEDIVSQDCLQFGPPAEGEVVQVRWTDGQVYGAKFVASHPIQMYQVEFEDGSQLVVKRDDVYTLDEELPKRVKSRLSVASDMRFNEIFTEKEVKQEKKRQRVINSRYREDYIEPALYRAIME

[5] = biological target: T3, Lysine-specific demethylase 4D (Homo sapiens, UniProt Q6B0I6); experiment: Inhibition of KDM4D (unknown origin) by RFMS assay
T3 sequence (Q6B0I6 whole entry): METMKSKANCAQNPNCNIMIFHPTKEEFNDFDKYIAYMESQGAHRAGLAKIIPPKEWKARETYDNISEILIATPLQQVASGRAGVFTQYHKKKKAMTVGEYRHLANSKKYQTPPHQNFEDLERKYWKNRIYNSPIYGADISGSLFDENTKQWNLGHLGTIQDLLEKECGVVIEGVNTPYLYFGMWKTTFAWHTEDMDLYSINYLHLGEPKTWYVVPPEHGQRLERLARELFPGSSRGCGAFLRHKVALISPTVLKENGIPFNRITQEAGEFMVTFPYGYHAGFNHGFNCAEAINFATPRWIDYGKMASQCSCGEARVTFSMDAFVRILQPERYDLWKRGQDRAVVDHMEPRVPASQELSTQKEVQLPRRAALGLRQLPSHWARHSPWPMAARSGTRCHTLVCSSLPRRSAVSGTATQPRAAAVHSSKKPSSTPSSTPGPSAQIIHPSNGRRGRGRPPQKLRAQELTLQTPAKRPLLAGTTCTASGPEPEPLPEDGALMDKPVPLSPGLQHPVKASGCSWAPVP

[6] = biological target: T4, Lysine-specific demethylase 4E (Homo sapiens, UniProt B2RXH2); experiment: Inhibition of KDM4E (unknown origin) by RFMS assay
T4 sequence (B2RXH2 whole entry): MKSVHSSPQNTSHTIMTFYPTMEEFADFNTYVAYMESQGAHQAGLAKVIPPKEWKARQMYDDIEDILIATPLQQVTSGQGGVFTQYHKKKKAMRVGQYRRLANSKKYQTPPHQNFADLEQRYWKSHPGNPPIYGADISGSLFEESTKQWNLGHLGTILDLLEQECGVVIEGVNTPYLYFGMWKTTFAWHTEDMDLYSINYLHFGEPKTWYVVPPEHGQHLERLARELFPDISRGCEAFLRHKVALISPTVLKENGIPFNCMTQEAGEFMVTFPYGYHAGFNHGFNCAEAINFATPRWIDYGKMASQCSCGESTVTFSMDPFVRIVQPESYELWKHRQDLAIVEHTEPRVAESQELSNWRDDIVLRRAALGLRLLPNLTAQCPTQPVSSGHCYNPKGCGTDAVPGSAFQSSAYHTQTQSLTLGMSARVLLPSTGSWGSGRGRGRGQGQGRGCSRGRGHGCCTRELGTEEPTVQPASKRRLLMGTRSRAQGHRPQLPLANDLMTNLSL

[7] = biological target: Lysine-specific demethylase 6B (Homo sapiens, UniProt O15054); experiment: Inhibition of KDM6B (unknown origin) by RFMS assay
Lysine-specific demethylase 6B, sequence (O15054 whole entry): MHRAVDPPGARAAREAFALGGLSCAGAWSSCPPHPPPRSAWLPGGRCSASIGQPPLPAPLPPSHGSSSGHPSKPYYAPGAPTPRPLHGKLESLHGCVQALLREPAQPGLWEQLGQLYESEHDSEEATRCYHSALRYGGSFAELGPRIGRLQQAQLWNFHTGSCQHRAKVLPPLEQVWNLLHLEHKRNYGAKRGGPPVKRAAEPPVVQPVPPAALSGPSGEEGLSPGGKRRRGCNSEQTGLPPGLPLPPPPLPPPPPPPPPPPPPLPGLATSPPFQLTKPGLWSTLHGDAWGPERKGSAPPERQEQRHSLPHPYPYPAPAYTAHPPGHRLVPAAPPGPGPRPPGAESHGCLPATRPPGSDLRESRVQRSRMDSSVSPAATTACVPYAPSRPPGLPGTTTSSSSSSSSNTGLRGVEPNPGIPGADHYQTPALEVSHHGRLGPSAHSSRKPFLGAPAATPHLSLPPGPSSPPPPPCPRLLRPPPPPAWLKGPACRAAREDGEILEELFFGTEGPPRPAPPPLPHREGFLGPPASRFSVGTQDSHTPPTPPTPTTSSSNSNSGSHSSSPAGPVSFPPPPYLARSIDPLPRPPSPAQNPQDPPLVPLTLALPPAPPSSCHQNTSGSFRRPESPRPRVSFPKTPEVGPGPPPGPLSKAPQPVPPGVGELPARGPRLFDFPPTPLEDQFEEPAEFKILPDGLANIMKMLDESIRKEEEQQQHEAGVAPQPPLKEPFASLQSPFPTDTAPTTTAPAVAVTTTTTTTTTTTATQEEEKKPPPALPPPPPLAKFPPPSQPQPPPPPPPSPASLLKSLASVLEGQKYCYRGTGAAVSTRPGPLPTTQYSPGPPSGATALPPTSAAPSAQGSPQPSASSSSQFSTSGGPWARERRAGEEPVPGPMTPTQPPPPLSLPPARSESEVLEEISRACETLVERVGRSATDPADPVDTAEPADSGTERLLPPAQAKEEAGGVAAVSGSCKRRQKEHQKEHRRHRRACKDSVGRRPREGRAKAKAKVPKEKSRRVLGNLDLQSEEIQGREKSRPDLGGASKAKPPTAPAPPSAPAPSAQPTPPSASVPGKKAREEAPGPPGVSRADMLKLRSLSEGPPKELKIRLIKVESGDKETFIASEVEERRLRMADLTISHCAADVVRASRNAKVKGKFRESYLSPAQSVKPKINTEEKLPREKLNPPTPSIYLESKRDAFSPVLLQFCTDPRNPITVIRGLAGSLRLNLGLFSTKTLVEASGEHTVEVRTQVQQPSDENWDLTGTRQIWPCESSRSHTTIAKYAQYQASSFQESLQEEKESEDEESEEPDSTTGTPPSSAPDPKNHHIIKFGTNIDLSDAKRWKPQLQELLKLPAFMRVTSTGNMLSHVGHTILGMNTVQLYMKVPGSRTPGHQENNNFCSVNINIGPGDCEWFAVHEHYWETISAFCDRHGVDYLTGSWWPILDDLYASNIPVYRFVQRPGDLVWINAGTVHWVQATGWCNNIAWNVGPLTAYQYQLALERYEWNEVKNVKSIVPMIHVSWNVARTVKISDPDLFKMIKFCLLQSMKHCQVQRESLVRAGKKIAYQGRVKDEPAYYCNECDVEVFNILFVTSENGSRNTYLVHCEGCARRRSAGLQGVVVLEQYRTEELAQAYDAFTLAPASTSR

Prolyl hydroxylase EGLN3 = Prolyl hydroxylase EGLN3 (Homo sapiens, UniProt Q9H6Z9); experiment: Inhibition of full-length EGLN3 (unknown origin) expressed in Escherichia coli BL21(DE3) cells by HTRF assay
Prolyl hydroxylase EGLN3, sequence (Q9H6Z9 whole entry, the tested form may be a part): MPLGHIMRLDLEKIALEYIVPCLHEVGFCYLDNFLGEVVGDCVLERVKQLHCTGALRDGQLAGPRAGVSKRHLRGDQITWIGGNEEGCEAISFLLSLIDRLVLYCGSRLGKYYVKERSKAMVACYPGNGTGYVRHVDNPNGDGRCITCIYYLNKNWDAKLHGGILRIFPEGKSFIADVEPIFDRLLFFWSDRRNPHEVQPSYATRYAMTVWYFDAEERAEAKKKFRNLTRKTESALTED

[8] = biological target: T5, Lysine-specific demethylase 5C (Homo sapiens, UniProt P41229); experiment: Inhibition of KDM5C catalytic domain (1 -764 aa) (unknown origin) expressed in Sf9 cells using H3K4Me3 peptide as substrate by RFMS assay
T5 sequence (P41229 whole entry, the tested form may be a part): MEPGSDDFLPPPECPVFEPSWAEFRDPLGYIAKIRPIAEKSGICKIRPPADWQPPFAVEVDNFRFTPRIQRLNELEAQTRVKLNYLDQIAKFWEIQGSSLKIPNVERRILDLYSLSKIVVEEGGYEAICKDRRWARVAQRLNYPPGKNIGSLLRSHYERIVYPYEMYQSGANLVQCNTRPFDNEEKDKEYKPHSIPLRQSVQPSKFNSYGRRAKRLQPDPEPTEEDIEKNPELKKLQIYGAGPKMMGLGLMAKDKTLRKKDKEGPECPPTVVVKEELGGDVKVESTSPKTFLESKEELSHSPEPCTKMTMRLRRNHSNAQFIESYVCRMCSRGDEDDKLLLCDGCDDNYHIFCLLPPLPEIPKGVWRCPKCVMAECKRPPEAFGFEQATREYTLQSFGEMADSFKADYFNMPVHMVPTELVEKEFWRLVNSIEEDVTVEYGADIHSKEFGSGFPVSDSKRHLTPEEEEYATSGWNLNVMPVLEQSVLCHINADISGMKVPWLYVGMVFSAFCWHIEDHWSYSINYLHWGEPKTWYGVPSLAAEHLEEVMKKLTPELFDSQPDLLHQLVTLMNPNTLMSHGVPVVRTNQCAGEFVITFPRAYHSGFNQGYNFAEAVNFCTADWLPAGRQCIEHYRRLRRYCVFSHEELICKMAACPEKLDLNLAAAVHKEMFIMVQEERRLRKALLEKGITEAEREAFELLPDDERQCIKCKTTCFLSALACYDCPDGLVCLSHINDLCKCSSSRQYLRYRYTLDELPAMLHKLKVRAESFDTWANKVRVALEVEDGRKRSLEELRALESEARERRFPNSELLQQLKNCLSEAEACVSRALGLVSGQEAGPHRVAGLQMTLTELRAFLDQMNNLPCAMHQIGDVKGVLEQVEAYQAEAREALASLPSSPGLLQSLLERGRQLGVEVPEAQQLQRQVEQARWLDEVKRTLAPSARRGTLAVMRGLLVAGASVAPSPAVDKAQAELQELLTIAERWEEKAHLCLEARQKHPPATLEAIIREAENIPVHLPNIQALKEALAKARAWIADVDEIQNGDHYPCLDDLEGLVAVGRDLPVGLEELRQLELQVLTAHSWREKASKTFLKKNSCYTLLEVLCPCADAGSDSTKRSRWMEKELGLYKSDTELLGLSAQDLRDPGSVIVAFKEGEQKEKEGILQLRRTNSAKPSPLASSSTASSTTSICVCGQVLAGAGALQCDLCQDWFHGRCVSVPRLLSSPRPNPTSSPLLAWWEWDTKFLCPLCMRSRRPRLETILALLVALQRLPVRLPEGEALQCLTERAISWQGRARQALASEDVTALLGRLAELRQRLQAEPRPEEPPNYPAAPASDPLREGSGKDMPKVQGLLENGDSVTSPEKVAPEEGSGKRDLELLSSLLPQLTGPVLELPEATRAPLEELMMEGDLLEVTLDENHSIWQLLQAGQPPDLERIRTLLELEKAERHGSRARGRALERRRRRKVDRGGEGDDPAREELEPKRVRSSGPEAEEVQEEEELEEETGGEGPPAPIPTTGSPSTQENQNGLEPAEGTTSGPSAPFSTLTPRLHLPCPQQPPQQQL

[9] = biological target: T5, Lysine-specific demethylase 5C; experiment: Inhibition of human KDM5C transfected in U2OS cells assessed as inhibition of […] demethylation for 24 hrs; type: cell-based; details: read-out: IC50
Summary of the method: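 High-content cell imaging assay in U2OS cells overexpressing KDM5C, the same cell type as the KDM4C cellular mechanistic assay. Cellular potency reported as pIC50.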

physchem = details: buffer, pH 7.4
[10] = biological target: T1, Lysine-specific demethylase 4C; experiment: Inhibition of N-terminal HALO-tagged full-length human KDM4C transfected in U2OS cells assessed as inhibition of H3K9Me3 demethylation for 24 hrs

SMILES	IC50 [1]	pKa [2]	IC50 [3]	IC50 [4]	IC50 [5]	IC50 [6]	IC50 [7]	IC50 (Prolyl hydroxylase EGLN3)	IC50 [8]	IC50 [9]	logD (physchem)	IC50 [10]
CCNc1nc2cnccc2c(=O)[nH]1	3.16 µM	8.6										
CCCc1nc2cnccc2c(=O)[nH]1	12.6 µM	8.8										
O=c1[nH]c(Oc2cnn(CC3CCCCC3)c2)nc2cnccc12	0.631 µM		5.01 µM	0.631 µM	0.398 µM	0.501 µM	> 100 µM	> 100 µM	0.0794 µM	2.5 µM	2.9	2 µM

Other lines, results leading:

IC50 [1]	pKa [2]	IC50 [3]	IC50 [4]	IC50 [5]	IC50 [6]	IC50 [7]	IC50 (Prolyl hydroxylase EGLN3)	IC50 [8]	IC50 [9]	logD (physchem)	IC50 [10]	SMILES
1 µM	7.5	63.1 µM										CCOc1nc2cnccc2c(=O)[nH]1
0.794 µM	6.8	> 100 µM										CCSc1nc2cnccc2c(=O)[nH]1
